Test results as given in ChEMBL document CHEMBL1772983, “Bioactive sesqui- and diterpenoids from the Argentine liverwort Porella chilensis” (2011).
The source made the active and inactive calls. No cut-off for these calls is given here.

What was measured:
Pseudomonas aeruginosa [1] = test: Antibacterial activity against Pseudomonas aeruginosa ATCC 27853 assessed as growth inhibition by microplate assay; type: functional, organism-based
How it was run: (§1)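 Overnight P. aeruginosa ATCC 27853 culture diluted to 10% (v/v) in LB medium. 190 µL of culture plus 10 µL of 1 or 0.1 mg/mL stock in DMSO–water (1:1), giving 50 or 5 µg/mL. 8 replicates; vehicle-only negative control. Incubated 37 °C, 24 h; growth read as OD600. Mean ± SD, Student's t-test, p ≤ 0.05.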

Pseudomonas aeruginosa [2] = test: Antibacterial activity against Pseudomonas aeruginosa ATCC 27853 assessed as increase in bacterial growth at 50 ug/ml by microplate assay relative to control; type: functional; how it was run: as §1
Pseudomonas aeruginosa [3] = test: Induction of Pseudomonas aeruginosa ATCC 27853 biofilm formation at 0.6 uM after 24 hrs using crystal violet staining by spectrophotometry analysis; type: functional, organism-based
Pseudomonas aeruginosa [4] = test: Induction of Pseudomonas aeruginosa ATCC 27853 biofilm formation at 50 ug/ml after 24 hrs using crystal violet staining by spectrophotometry analysis relative to control; type: functional
How it was run: (§2)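 ATCC 27853 culture diluted to 10% (v/v) in LB and dosed from DMSO–water (1:1) stocks of 1 or 0.1 mg/mL (10 µL into 190 µL), 8 replicates, vehicle control. After 24 h at 37 °C, liquid discarded and wells washed three times with PBS. Stained with 0.1% crystal violet for 20 min, rinsed with water, dye eluted with absolute EtOH, A540 read. Mean ± SD, Student's t-test.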

Pseudomonas aeruginosa [5] = test: Induction of quorum sensing in Pseudomonas aeruginosa ATCC 27853 assessed as N-acylhomoserin lactones production at 50 ug/ml after 24 hrs by measuring beta-galactosidase activity by spectrophotometry
Pseudomonas aeruginosa [6] = test: Inhibition of quorum sensing activity in Pseudomonas aeruginosa ATCC 27853 assessed as N-acylhomoserin lactones production at 5 to 50 ug/ml after 24 hrs by measuring beta-galactosidase activity by spectrophotometry
Pseudomonas aeruginosa [7] = test: Inhibition of Pseudomonas aeruginosa ATCC 27853 biofilm formation at 16.4 uM after 24 hrs using crystal violet staining by spectrophotometry analysis relative to control; type: functional; details: ATCC 27853, 24 h; how it was run: as §2
Pseudomonas aeruginosa [8] = test: Antibacterial activity against Pseudomonas aeruginosa ATCC 27853 assessed as growth inhibition at 5 ug/ml after 24 hrs by microplate assay relative to control; type: functional; details: ATCC 27853, 24 h, read-out: GI; how it was run: as §1
Pseudomonas aeruginosa [9] = test: Inhibition of Pseudomonas aeruginosa ATCC 27853 biofilm formation at 5 to 50 ug/ml after 24 hrs using crystal violet staining by spectrophotometry analysis; type: functional, organism-based; how it was run: as §2
Pseudomonas aeruginosa [10] = test: Inhibition of Pseudomonas aeruginosa ATCC 27853 biofilm formation at 5 ug/ml after 24 hrs using crystal violet staining by spectrophotometry analysis; type: functional; details: ATCC 27853, 24 h; how it was run: as §2
Pseudomonas aeruginosa [11] = test: Antibacterial activity against Pseudomonas aeruginosa ATCC 27853 assessed as growth inhibition at 5 ug/ml by microplate assay; type: functional; how it was run: as §1
Pseudomonas aeruginosa [12] = test: Antibacterial activity against Pseudomonas aeruginosa ATCC 27853 assessed as increase in bacterial growth at 5 to 50 ug/ml by microplate assay; type: functional, organism-based; how it was run: as §1
Pseudomonas aeruginosa [13] = test: Antibacterial activity against Pseudomonas aeruginosa ATCC 27853 assessed as growth inhibition at 5 to 50 ug/ml after 24 hrs by microplate assay; type: functional, organism-based; how it was run: as §1
Pseudomonas aeruginosa [14] = test: Inhibition of Pseudomonas aeruginosa ATCC 27853 biofilm formation at 50 ug/ml after 24 hrs using crystal violet staining by spectrophotometry analysis relative to control; details: ATCC 27853, 24 h
Pseudomonas aeruginosa [15] = test: Inhibition of Pseudomonas aeruginosa ATCC 27853 biofilm formation at 5 ug/ml after 24 hrs using crystal violet staining by spectrophotometry analysis relative to control; type: functional; how it was run: as §2
Pseudomonas aeruginosa [16] = test: Inhibition of quorum sensing activity in Pseudomonas aeruginosa ATCC 27853 assessed as N-acylhomoserin lactones production at 5 ug/ml after 24 hrs by measuring beta-galactosidase activity by spectrophotometry relative to control; parameters: scale not given: the % may be the effect or the level left
Pseudomonas aeruginosa [17] = test: Inhibition of quorum sensing activity in Pseudomonas aeruginosa ATCC 27853 assessed as N-acylhomoserin lactones production at 5 ug/ml after 24 hrs by measuring beta-galactosidase activity by spectrophotometry
Pseudomonas aeruginosa [18] = test: Inhibition of quorum sensing activity in Pseudomonas aeruginosa ATCC 27853 assessed as N-acylhomoserin lactones production at 16.4 uM after 24 hrs by measuring beta-galactosidase activity by spectrophotometry; parameters: scale not given: the % may be the effect or the level left
Pseudomonas aeruginosa [19] = test: Antibacterial activity against Pseudomonas aeruginosa ATCC 27853 assessed as growth inhibition at 50 ug/ml by microplate assay relative to control; type: functional; details: read-out: GI; how it was run: as §1

Question: Which “growth inhibition (GI)” value (Pseudomonas aeruginosa [1]) does the source give for `CC1=CC(=O)[C@@H]2[C@@H](C)CC[C@H]3[C@@H](C(C)C)CC[C@]3(C)C[C@@]12O` here?
Answer: The value was “Dose-dependent effect”.

Question: What about the Activity (Pseudomonas aeruginosa [2]) of the same compound?
Answer: Its Activity is 15%.

Question: What about the biofilm induction (Pseudomonas aeruginosa [3]) of the same compound?
Answer: The biofilm induction was “inactive”.

Question: And the Activity (Pseudomonas aeruginosa [4])?
Answer: Its Activity is 95%.

Question: And the Activity (Pseudomonas aeruginosa [5])?
Answer: Its Activity is “Active”.

Question: What does the source list for `CC1(C)[C@@H]2[C@@H]3[C@H](CC[C@@]3(C)O)[C@@](C)(O)CC[C@@H]21`?
Answer: inhibition (Pseudomonas aeruginosa [6]): 80%; inhibition at 16.4 µM (Pseudomonas aeruginosa [7]): 37%; biofilm induction (Pseudomonas aeruginosa [3]): inactive; inhibition of growth at 5 µg/mL (Pseudomonas aeruginosa [8]): 24%; inhibition (Pseudomonas aeruginosa [9]): Active

Question: How did the inhibition at 5 µg/mL (Pseudomonas aeruginosa [10]) turn out when `O=C(O)c1cn(C2CC2)c2cc(N3CCNCC3)c(F)cc2c1=O` [CIPROFLOXACIN] was run?
Answer: The inhibition at 5 µg/mL was 51%.

Question: What about the inhibition of growth at 5 µg/mL (Pseudomonas aeruginosa [11]; read-out: GI) of the same compound?
Answer: The inhibition of growth at 5 µg/mL was 73%.

Question: With `C=CC1(O)CC[C@@]2(C)[C@H](C)CC[C@@]2(C)[C@@H]1C` (stereo not given in full) as the compound, how does the inhibition (Pseudomonas aeruginosa [6]) read?
Answer: The inhibition was “Active”.

Question: And the Activity (Pseudomonas aeruginosa [12])?
Answer: Its Activity is “Active”.

Question: What about the “growth inhibition (GI)” value (Pseudomonas aeruginosa [13]) of the same compound?
Answer: The value was “Active”.

Question: And the biofilm induction (Pseudomonas aeruginosa [3])?
Answer: The biofilm induction was “inactive”.

Question: What about the inhibition (Pseudomonas aeruginosa [9]) of the same compound?
Answer: The inhibition was “Active”.

Question: `CC(=O)OC[C@@]12Cc3occc3C(=O)[C@]1(C)CC[C@H]2C` [NORPINGUISONE ACETATE] was tested. Which Activity (Pseudomonas aeruginosa [12]) did it give?
Answer: The Activity was “Active”.

Question: And the biofilm induction (Pseudomonas aeruginosa [3])?
Answer: Its biofilm induction is “inactive”.

Question: What about the inhibition at 50 µg/mL (Pseudomonas aeruginosa [14]) of the same compound?
Answer: Its inhibition at 50 µg/mL is 27%.

Question: What about the inhibition at 5 µg/mL (Pseudomonas aeruginosa [15]; ATCC 27853, 24 h) of the same compound?
Answer: Its inhibition at 5 µg/mL is 20%.

Question: What does the source list for `CC(C)[C@H]1CC[C@]2(C)CC3=C(C(=O)C[C@@]3(C)O)[C@@H](C)CC[C@@H]12`?
Answer: biofilm induction (Pseudomonas aeruginosa [3]): inactive; Activity (Pseudomonas aeruginosa [4]): 93%; Activity (Pseudomonas aeruginosa [5]): Active

Question: `COC(=O)[C@@]12Cc3occc3C(=O)[C@]1(C)CC[C@H]2C` was tested. Which inhibition (Pseudomonas aeruginosa [6]) did it give?
Answer: Its inhibition is “inactive”.

Question: What about the Activity (Pseudomonas aeruginosa [12]) of the same compound?
Answer: The Activity was “Active”.

Question: What about the “growth inhibition (GI)” value (Pseudomonas aeruginosa [13]) of the same compound?
Answer: The value was “inactive”.

Question: And the biofilm induction (Pseudomonas aeruginosa [3])?
Answer: Its biofilm induction is “inactive”.

Question: For `C[C@@H]1CC[C@@]2(C)C(=O)c3ccoc3C[C@@]12C`, which inhibition (Pseudomonas aeruginosa [6]) is on record?
Answer: The inhibition was “Active”.

Question: What about the Activity (Pseudomonas aeruginosa [12]) of the same compound?
Answer: The Activity was “Active”.

Question: What about the “growth inhibition (GI)” value (Pseudomonas aeruginosa [13]) of the same compound?
Answer: The value was “Active”.

Question: And the biofilm induction (Pseudomonas aeruginosa [3])?
Answer: Its biofilm induction is “inactive”.

Question: What about the inhibition (Pseudomonas aeruginosa [9]) of the same compound?
Answer: The inhibition was “Active”.

Question: What does the source list for `CC[C@H]1OC(=O)[C@H](C)[C@@H](O[C@H]2C[C@@](C)(OC)[C@@H](O)[C@H](C)O2)[C@H](C)[C@@H](O[C@@H]2O[C@H](C)C[C@H](N(C)C)[C@H]2O)[C@](C)(O)C[C@@H](C)CN(C)[C@H](C)[C@@H](O)[C@]1(C)O`?
Answer: Activity (Pseudomonas aeruginosa [16]): 76%; growth inhibition (GI) (Pseudomonas aeruginosa [11]): inactive; inhibition (Pseudomonas aeruginosa [17]): 76%

Question: What does the source list for `C=C1CC[C@H]2[C@@H]([C@@H]3[C@@H]1CC[C@@]3(C)O)C2(C)C`?
Answer: inhibition (Pseudomonas aeruginosa [6]): 33%; inhibition at 16.4 µM (Pseudomonas aeruginosa [7]): 41%; biofilm induction (Pseudomonas aeruginosa [3]): inactive; Activity (Pseudomonas aeruginosa [18]): 33%; inhibition (Pseudomonas aeruginosa [9]): Active; growth inhibition (GI) (Pseudomonas aeruginosa [11]): Active; inhibition (Pseudomonas aeruginosa [15]): Active

Question: With `CC1=C2C[C@@]3(C)CC[C@H](C(C)C)[C@@H]3CC[C@H](C)[C@]2(O)CC1=O` [FUSICOAURITONE] as the compound, how does the “growth inhibition (GI)” value (Pseudomonas aeruginosa [1]) read?
Answer: The value was “Dose-dependent effect”.

Question: What about the biofilm induction (Pseudomonas aeruginosa [3]) of the same compound?
Answer: Its biofilm induction is “inactive”.

Question: What about the Activity (Pseudomonas aeruginosa [4]) of the same compound?
Answer: Its Activity is 105%.

Question: And the inhibition of growth at 50 µg/mL (Pseudomonas aeruginosa [19])?
Answer: The inhibition of growth at 50 µg/mL was 25%.

Question: And the Activity (Pseudomonas aeruginosa [5])?
Answer: Its Activity is “Active”.

Question: What does the source list for `CC(C)[C@H]1CC[C@]2(C)C[C@]3(O)C(=CC(=O)[C@H]3C)[C@@H](C)CC[C@@H]12` [ANADENSIN]?
Answer: inhibition (Pseudomonas aeruginosa [6]): Active; inhibition at 16.4 µM (Pseudomonas aeruginosa [7]): 47%; growth inhibition (GI) (Pseudomonas aeruginosa [13]): Active; growth inhibition (GI) (Pseudomonas aeruginosa [1]): Dose-dependent effect; biofilm induction (Pseudomonas aeruginosa [3]): inactive; inhibition (Pseudomonas aeruginosa [9]): Active; inhibition of growth at 50 µg/mL (Pseudomonas aeruginosa [19]): 16%
